Test results taken from ChEMBL document CHEMBL1145344, “Brunsvicamides A-C: sponge-related cyanobacterial peptides with Mycobacterium tuberculosis protein tyrosine phosphatase inhibitory activity” (J Med Chem, 2006).

What was measured:
[1] = molecular target: T1, M-phase inducer phosphatase 1 (Homo sapiens, UniProt P30304); assay: Inhibition of CDC25a
T1 sequence (P30304 whole entry): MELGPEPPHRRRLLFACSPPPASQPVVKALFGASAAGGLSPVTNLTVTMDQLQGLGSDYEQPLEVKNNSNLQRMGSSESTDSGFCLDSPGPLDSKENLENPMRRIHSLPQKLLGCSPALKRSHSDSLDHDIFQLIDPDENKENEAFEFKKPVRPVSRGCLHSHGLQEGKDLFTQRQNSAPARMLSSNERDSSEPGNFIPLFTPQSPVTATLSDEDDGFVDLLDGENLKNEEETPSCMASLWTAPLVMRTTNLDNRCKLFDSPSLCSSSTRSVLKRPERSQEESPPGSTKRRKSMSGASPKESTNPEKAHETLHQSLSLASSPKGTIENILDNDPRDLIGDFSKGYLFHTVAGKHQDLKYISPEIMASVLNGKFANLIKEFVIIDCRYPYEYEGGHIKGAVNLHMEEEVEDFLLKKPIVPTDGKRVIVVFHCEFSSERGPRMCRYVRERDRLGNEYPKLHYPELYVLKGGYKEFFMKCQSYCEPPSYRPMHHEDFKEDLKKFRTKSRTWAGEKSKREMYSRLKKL
Outline: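 Recombinant CDC25A, pre-incubated 10-15 min with inhibitor in 50 mM Tris, 50 mM NaCl, 0.1 mM EDTA, 2 mM DTE, 0.025% NP-40. Started with p-nitrophenyl phosphate at 50 mM final. Inhibitor at 100-3.125 µM in 2-fold steps. Rate was taken from the A405 slope versus an uninhibited control, in quadruplicate. IC50 came from linear extrapolation against log concentration.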

[2] = molecular target: Dual specificity protein phosphatase 3 (Homo sapiens, UniProt P51452); assay: Inhibition of VHR
Chain of Dual specificity protein phosphatase 3 (P51452 whole entry): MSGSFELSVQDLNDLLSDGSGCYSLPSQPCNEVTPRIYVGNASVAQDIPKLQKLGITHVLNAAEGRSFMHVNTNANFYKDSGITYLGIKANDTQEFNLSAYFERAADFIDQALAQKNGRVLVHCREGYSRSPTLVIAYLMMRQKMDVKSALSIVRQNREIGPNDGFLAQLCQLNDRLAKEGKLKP
Outline: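 VHR in 25 mM MOPS, 5 mM EDTA, 2 mM DTE, 0.025% NP-40, pre-incubated 10-15 min with inhibitor at 100-3.125 µM (2-fold). Reaction started with 1 mM p-nitrophenyl phosphate. Rate from the A405 slope versus control, in quadruplicate. IC50 was derived by linear extrapolation of velocity against log inhibitor concentration.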

[3] = molecular target: T2, Phosphotyrosine-protein phosphatase PTPB (Mycobacterium tuberculosis, UniProt P96830); assay: Inhibition of Mycobacterium tuberculosis ptpb
T2 sequence (P96830 whole entry): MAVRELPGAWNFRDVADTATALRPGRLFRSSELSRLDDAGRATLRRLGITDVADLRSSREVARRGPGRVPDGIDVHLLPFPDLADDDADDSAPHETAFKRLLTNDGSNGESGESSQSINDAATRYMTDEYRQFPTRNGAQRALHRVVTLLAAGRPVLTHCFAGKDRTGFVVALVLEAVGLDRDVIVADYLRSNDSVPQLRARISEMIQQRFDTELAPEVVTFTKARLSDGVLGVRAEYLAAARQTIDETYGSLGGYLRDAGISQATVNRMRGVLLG
Outline: (§1)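 MptpA or MptpB was expressed in E. coli BL21(DE3) with 1 mM IPTG for 4 h at 25 °C, then purified by Ni-NTA and Superdex 75 gel filtration. Enzyme was pre-incubated 10-15 min with inhibitor (100-3.125 µM, 2-fold) in 25 mM HEPES, 50 mM NaCl, 2.5 mM EDTA, 2 mM DTE, 0.025% NP-40. Reaction used 1 mM p-nitrophenyl phosphate, read as A405 slope, quadruplicate, IC50 from log-concentration extrapolation.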

[4] = molecular target: T3, Low molecular weight protein-tyrosine phosphatase A (Mycobacterium tuberculosis, UniProt P9WIA1); assay: Inhibition of Mycobacterium tuberculosis ptpA; outline: as §1
T3 sequence (P9WIA1 whole entry): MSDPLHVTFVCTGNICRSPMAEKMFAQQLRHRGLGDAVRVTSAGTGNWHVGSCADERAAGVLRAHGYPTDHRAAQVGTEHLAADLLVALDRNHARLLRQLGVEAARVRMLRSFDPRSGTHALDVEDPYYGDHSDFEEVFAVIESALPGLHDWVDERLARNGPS

[5] = molecular target: T4, Tyrosine-protein phosphatase non-receptor type 1 (Homo sapiens, UniProt P18031); assay: Inhibition of PTP1b
T4 sequence (P18031 whole entry): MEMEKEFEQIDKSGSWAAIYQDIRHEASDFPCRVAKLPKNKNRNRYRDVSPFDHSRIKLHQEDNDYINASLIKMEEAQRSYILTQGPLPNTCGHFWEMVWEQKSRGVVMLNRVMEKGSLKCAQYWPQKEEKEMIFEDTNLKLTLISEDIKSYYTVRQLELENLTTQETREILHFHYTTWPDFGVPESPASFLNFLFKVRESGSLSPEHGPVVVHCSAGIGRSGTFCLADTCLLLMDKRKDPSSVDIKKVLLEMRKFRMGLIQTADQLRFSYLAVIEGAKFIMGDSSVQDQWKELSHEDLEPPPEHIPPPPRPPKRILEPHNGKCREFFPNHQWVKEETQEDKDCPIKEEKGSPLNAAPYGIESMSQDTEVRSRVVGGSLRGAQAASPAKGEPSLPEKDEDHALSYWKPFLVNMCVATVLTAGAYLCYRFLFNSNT
Outline: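 PTP1b pre-incubated 10-15 min with inhibitor (2-fold series, 100 down to 3.125 µM) in 25 mM HEPES, 50 mM NaCl, 2.5 mM EDTA, 2 mM DTE, 0.025% NP-40. Reaction started with 1 mM p-nitrophenyl phosphate. Velocity from the A405 slope relative to an inhibitor-free control, quadruplicates. IC50 by linear extrapolation of velocity versus log concentration, with 100 µM as the upper limit.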

[6] = molecular target: T5, Tyrosine-protein phosphatase non-receptor type 11 (Homo sapiens, UniProt Q06124); assay: Inhibition of SHP2
T5 sequence (Q06124 whole entry): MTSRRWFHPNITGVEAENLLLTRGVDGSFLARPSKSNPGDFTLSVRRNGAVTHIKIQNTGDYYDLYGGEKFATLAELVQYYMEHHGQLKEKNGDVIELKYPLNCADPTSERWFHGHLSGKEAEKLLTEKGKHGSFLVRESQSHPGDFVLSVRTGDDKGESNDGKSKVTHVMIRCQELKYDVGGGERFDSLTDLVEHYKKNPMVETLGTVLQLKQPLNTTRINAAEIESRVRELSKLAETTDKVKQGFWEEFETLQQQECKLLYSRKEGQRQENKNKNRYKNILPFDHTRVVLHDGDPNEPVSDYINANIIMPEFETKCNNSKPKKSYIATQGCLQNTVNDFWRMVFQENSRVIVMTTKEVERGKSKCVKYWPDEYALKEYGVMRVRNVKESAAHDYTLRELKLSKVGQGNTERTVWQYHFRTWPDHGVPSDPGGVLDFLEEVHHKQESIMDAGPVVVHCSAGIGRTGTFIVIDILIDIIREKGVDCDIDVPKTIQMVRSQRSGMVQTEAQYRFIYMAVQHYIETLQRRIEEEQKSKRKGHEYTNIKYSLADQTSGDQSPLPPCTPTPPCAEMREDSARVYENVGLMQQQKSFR
Outline: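 SHP2 pre-incubated 10-15 min with a 2-fold inhibitor series (100-3.125 µM) in buffer with 2 mM DTE and 0.025% NP-40. Reaction used 1 mM p-nitrophenyl phosphate. Enzyme was set to give 1-2 OD405/h. Velocity was taken from the A405 slope, with quadruplicate wells. IC50 came from linear extrapolation against log concentration.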

CC[C@H](C)[C@H](NC(=O)N[C@@H]1CCCCNC(=O)[C@H](Cc2ccccc2)NC(=O)[C@H](Cc2c[nH]c3ccccc23)N(C)C(=O)[C@H](CC(C)C)NC(=O)[C@H]([C@@H](C)CC)NC1=O)C(=O)O
IC50 [1]: > 100 µM | IC50 [2]: > 100 µM | IC50 [3]: 7.3 µM | IC50 [4]: > 100 µM

CC[C@H](C)[C@H](NC(=O)N[C@@H]1CCCCNC(=O)[C@H](Cc2ccccc2)NC(=O)[C@H](Cc2c[nH]c3ccccc23)N(C)C(=O)[C@H](CC(C)C)NC(=O)[C@H](C(C)C)NC1=O)C(=O)O [BRUNSVICAMIDE A]
IC50 [1]: > 100 µM | IC50 [2]: > 100 µM | IC50 [3]: 64.2 µM | IC50 [4]: > 100 µM

CC[C@H](C)[C@H](NC(=O)N[C@H]1CCCCNC(=O)[C@H](Cc2ccccc2)NC(=O)[C@H](Cc2c[nH]c3ccccc23)N(C)C(=O)[C@H](CC(C)C)NC(=O)[C@H](C(C)C)NC1=O)C(=O)O [BRUNSVICAMIDE A]
IC50 [5]: > 100 µM | IC50 [6]: > 100 µM

CC[C@H](C)[C@H](NC(=O)N[C@H]1CCCCNC(=O)[C@H](Cc2ccccc2)NC(=O)[C@H](Cc2c[nH]c3ccccc23)N(C)C(=O)[C@H](CC(C)C)NC(=O)[C@H]([C@@H](C)CC)NC1=O)C(=O)O
IC50 [5]: > 100 µM | IC50 [6]: > 100 µM
